According to ChEMBL document CHEMBL1124106, “Synthesis of diethylenetriaminepentaacetic acid conjugated inulin and utility for cellular uptake of liposomes” (J Med Chem, 1988):
Several values for one entry are separate records, joined by “and”; a condition that tells them apart may be missing. Equal entries are not always repeated.

What was measured:
Details in all cases: in vivo
Mus musculus [1] = assay: Biodistribution in mice brain, after 48 hr of intravenous administrating 1-2 ug of compound (entrapped in bovine brain sphingomyelin/ cholesterol multilamellar vehicles); format: ADME, organism-based
Outline: (§1)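 BALB/c mice (about 25 g), 3–5 per group, given 50–100 μL tail-vein injection of 111In-labeled conjugate entrapped in SM/CH (2:1 mol/mol) multilamellar vesicles, approx. 100 000 cpm; dose 1–2 μg phospholipid/g body weight. Killed by cervical dislocation at set times; blood, cumulative excretion and rinsed, blotted, weighed tissues γ-counted, blood background subtracted. Result is % injected dose ± SD.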

Mus musculus [2] = assay: Biodistribution of compound in mice liver after 21 hr of intravenous injection; format: ADME, organism-based
Outline: (§2)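 BALB/c mice (about 25 g), n = 4. Free ¹¹¹In- or ⁶⁷Ga-labeled compound (50–100 μL, about 100 000 cpm) was injected into a tail vein. Mice were held in separate cages and killed by cervical dislocation, with blood and cumulative excreta collected. Tissues were rinsed, blotted, weighed and γ-counted, with blood background subtracted (blood volume 8.0%). Values are % injected dose ± SD.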

Mus musculus [3] = assay: Biodistribution in mice skin, after 1 hr of intravenous administration of 1-2 ug of compound (entrapped in bovine brain sphingomyelin/ cholesterol multilamellar vehicles); format: ADME, organism-based, Zone of skin; outline: as §1
Mus musculus [4] = assay: Biodistribution in mice kidneys, after 1 hr of intravenous administration of 1-2 ug of compound (entrapped in bovine brain sphingomyelin/ cholesterol multilamellar vehicles)
Mus musculus [5] = assay: Biodistribution in mice spleen, after 1 hr of intravenous aadministration of 1-2 ug of compound (entrapped in bovine brain sphingomyelin/ cholesterol multilamellar vehicles); format: ADME, organism-based; outline: as §1
Mus musculus [6] = assay: Biodistribution of compound in mice intestine after 1 hr of intravenous injection; format: ADME, organism-based; outline: as §2
Mus musculus [7] = assay: Biodistribution in mice intestine, after 24 hr of intravenous administration of 1-2 ug of compound (entrapped in bovine brain sphingomyelin/ cholesterol multilamellar vehicles); format: ADME, organism-based; outline: as §1
Mus musculus [8] = assay: Biodistribution of compound in mice blood after 1 hr of intravenous injection; format: ADME, organism-based; outline: as §2

Compound: NCCNC(=O)CN(CCN(CCN(CC(=O)O)CC(=O)O)CC(=O)O)CC(=O)O
- ID (Mus musculus [1]): 0.2%
- ID (Mus musculus [2]): 0.4% and 2.1%
- ID (Mus musculus [3]): 1.6%
- ID (Mus musculus [4]): 0.5%
- ID (Mus musculus [5]): 3.9%
- ID (Mus musculus [6]): 0.8% and 1.4%
- ID (Mus musculus [7]): 0.8%
- ID (Mus musculus [8]): 1.1% and 4.5%
